≈ marks a conversion by molar mass, not a printed value.
Tests used:
HL-60 [1] = assay: Tumor necrosis factor-alpha production in human leukemia cell line (HL-60) stimulated with 10 nM 12-O-tetradecanoylphorbol 13-acetate (TPA) at 30 uMolar.; format: functional
Summary of the method: (§1)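 HL-60 cells at 5 × 10⁵/mL in RPMI1640 + 10% FBS were co-treated with 30 μM test compound and either 10 nM TPA or 50 nM OA for 16 h at 37 °C. Culture-medium TNF-α was measured by ELISA and expressed as % of inducer-alone control. Cell counts were taken at harvest. Assays were run in duplicate or triplicate (mean taken), at least three times.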

HL-60 [2] = assay: Tumor necrosis factor-alpha production in human leukemia cell line (HL-60) stimulated with 50 nM okadaic acid (OA), at 30 uMolar.; format: functional; summary of the method: as §1
WI-38 [3] = assay: In vitro cytotoxicity against human embryonic lung fibroblast WI-38 cells.; format: functional, cell-based
Summary of the method: (§2)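 WI-38 human embryonic lung fibroblasts (5 × 10³ cells/well) in RPMI1640 + 10% FCS were exposed to graded concentrations of compound for 48 h at 37 °C. Viability was read by WST-1 with 1-methoxy PMS (2 h, 37 °C; absorbance at 450 nm). IC50 was reported in μg/mL, with the μM equivalent in parentheses.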

WI-38 [4] = assay: The cytotoxicity of the compounds assessed using human embryonic lung fibroblast WI-38 cells at (148 micro M); format: functional, cell-based; summary of the method: as §2
WI-38 [5] = assay: The cytotoxicity of the compounds assessed using human embryonic lung fibroblast WI-38 cells at (95 micro M); format: functional, cell-based; summary of the method: as §2
HL-60 [6] = assay: Amount of tumor necrosis factor-alpha produced by human leukemia cell line (HL-60) stimulated with 10 nM12-O-tetradecanoylphorbol 13-acetate (TPA) at 0.3 uM, measured by ELISA; format: functional
Summary of the method: (§3)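 HL-60 cells (2.5 × 10⁵ in 0.5 mL, i.e. 5 × 10⁵/mL), growing exponentially in RPMI1640 + 10% FBS, were exposed to 10 nM TPA or 50 nM OA together with 0.3 μM test compound for 16 h at 37 °C. Secreted TNF-α was quantified by ELISA and expressed as % of inducer-alone production. Each run was done in duplicate or triplicate (mean taken) and repeated at least three times.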

HL-60 [7] = assay: Inhibition of 50 nM okadaic acid induced tumor necrosis factor-alpha production in human leukemia cell line (HL-60) by 0.3 uM.; format: functional; summary of the method: as §3
WI-38 [8] = assay: The cytotoxicity of the compounds assessed using human embryonic lung fibroblast WI-38 cells at (25 micro M); format: functional, cell-based; summary of the method: as §2
WI-38 [9] = assay: The cytotoxicity of the compounds assessed using human embryonic lung fibroblast WI-38 cells at (40 micro M); format: functional, cell-based; summary of the method: as §2
WI-38 [10] = assay: The cytotoxicity of the compounds assessed using human embryonic lung fibroblast WI-38 cells at (39 micro M); format: functional, cell-based; summary of the method: as §2
WI-38 [11] = assay: The cytotoxicity of the compounds assessed using human embryonic lung fibroblast WI-38 cells at (99 micro M); format: functional, cell-based; summary of the method: as §2
WI-38 [12] = assay: The cytotoxicity of the compounds assessed using human embryonic lung fibroblast WI-38 cells at (20 micro M); format: functional, cell-based; summary of the method: as §2
WI-38 [13] = assay: The cytotoxicity of the compounds assessed using human embryonic lung fibroblast WI-38 cells at (8 micro M); format: functional, cell-based; summary of the method: as §2
WI-38 [14] = assay: The cytotoxicity of the compounds assessed using human embryonic lung fibroblast WI-38 cells at (2.6 micro M).; format: functional, cell-based; summary of the method: as §2
WI-38 [15] = assay: The cytotoxicity of the compounds assessed using human embryonic lung fibroblast WI-38 cells at (121 micro M); format: functional, cell-based; summary of the method: as §2
HL-60 [16] = assay: Amount of tumor necrosis factor-alpha produced in human leukemia cell line (HL-60) stimulated with 10 nM12-O-tetradecanoylphorbol 13-acetate (TPA) at 0.3 micro M, measured by ELISA.; format: functional; summary of the method: as §3
HL-60 [17] = assay: Amount of tumor necrosis factor-alpha produced by human leukemia cell line (HL-60) stimulated with 50 nM okadaic acid (OA), at 0.3 uM, measured by ELISA.; format: functional; summary of the method: as §3
WI-38 [18] = assay: The cytotoxicity of the compounds assessed using human embryonic lung fibroblast WI-38 cells at (2.3 micro M); format: functional, cell-based; summary of the method: as §2
WI-38 [19] = assay: The cytotoxicity of the compounds assessed using human embryonic lung fibroblast WI-38 cells at (136 micro M); format: functional, cell-based; summary of the method: as §2

Row | Structure (SMILES) | Amount of TNF-alpha (HL-60 [1]) | Amount of TNF-alpha (HL-60 [2]) | IC50 (WI-38 [3]) | Amount of TNF-alpha (HL-60 [6]) | Amount of TNF-alpha (HL-60 [7]) | also measured
1 | CC(C)c1ccccc1N1C(=O)c2ccccc2C1=O | 158% | 105% | > 100 µg/mL | – | – | –
2 | CC(C)c1cccc(C(C)C)c1N1Cc2ccccc2C1=O | 214% | 40% | – | – | – | IC50 (WI-38 [4]): 43.1 µg/mL (≈ 147 µM)
3 | CC(C)c1cccc(C(C)C)c1N1C(=O)c2ccccc2C1=S | 1252% | 0% | – | – | – | IC50 (WI-38 [5]): 30.8 µg/mL (≈ 95.2 µM)
4 | CC/N=C1\c2ccccc2C(=O)N1c1c(C(C)C)cccc1C(C)C | 138% | 75% | – | – | – | –
5 | CC(C)c1cccc(C(C)C)c1N1C(=O)c2cccc(O)c2C1=O | 239% | 64% | > 100 µg/mL | – | – | –
6 | CC[C@@H](c1ccccc1)N1C(=O)c2c(F)c(F)c(F)c(F)c2C1=O | – | – | – | 235% | 87% | –
7 | O=C1c2ccccc2C(=O)N1c1ccccc1-c1ccccc1 | 262% | 40% | > 100 µg/mL | – | – | –
8 | Cc1cccc(C)c1N1C(=O)c2ccccc2C1=O | 161% | 40% | > 100 µg/mL | – | – | –
9 | Cc1cc(C)cc(N2C(=O)c3ccccc3C2=O)c1 | 136% | 89% | > 100 µg/mL | – | – | –
10 | COc1ccccc1N1C(=O)c2ccccc2C1=O | 95% | 21% | > 100 µg/mL | – | – | –
11 | CC(C)c1cccc(C(C)C)c1N1C(=O)c2cccc(N)c2C1=O | 248% | 21% | – | – | – | IC50 (WI-38 [8]): 8.1 µg/mL (≈ 25.1 µM)
12 | C[C@@H](c1ccc([N+](=O)[O-])cc1)N1C(=O)c2c(F)c(F)c(F)c(F)c2C1=O | – | – | – | 268% | 32% | –
13 | CC(=O)Nc1ccc([C@@H](C)N2C(=O)c3c(F)c(F)c(F)c(F)c3C2=O)cc1 | – | – | – | 220% | 55% | –
14 | CC(C)c1cccc(C(C)C)c1N1C(=O)Cc2ccccc2C1=O | 268% | 50% | > 100 µg/mL | – | – | –
15 | Cc1ccccc1N1C(=O)c2ccccc2C1=O | 100% | 68% | > 100 µg/mL | – | – | –
16 | C[C@H](C1CCCCC1)N1C(=O)c2c(F)c(F)c(F)c(F)c2C1=O | – | – | > 100 µg/mL | 98% | 10% | –
17 | CC[C@H](c1ccccc1)N1C(=O)c2c(F)c(F)c(F)c(F)c2C1=O | – | – | – | 111% | 67% | –
18 | CC(C)c1ccc(N2C(=O)c3ccccc3C2=O)cc1 | 139% | 33% | > 100 µg/mL | – | – | –
19 | O=C1c2ccccc2C(=O)N1c1ccccc1 [N-PHENYL-PHTHALIMIDE] | 100% | 61% | > 100 µg/mL | – | – | –
20 | C[C@@H](c1ccc(N)cc1)N1C(=O)c2c(F)c(F)c(F)c(F)c2C1=O | – | – | – | 262% | 38% | –
21 | C[C@H](c1ccccc1)N1C(=O)c2c(F)c(F)c(F)c(F)c2C1=O | – | – | – | 97% | 2% | IC50 (WI-38 [9]): 12.8 µg/mL (≈ 39.6 µM)

Row | Structure (SMILES) | Amount of TNF-alpha (HL-60 [1]) | Amount of TNF-alpha (HL-60 [2]) | IC50 (WI-38 [3]) | Amount of TNF-alpha (HL-60 [6]) | Amount of TNF-alpha (HL-60 [7]) | also measured
22 | CC(C)c1cccc(C(C)C)c1N1C(=O)c2ccccc2C1=O | 602% | 21% | > 100 µg/mL | – | – | –
23 | C[C@@H](C1CCCCC1)N1C(=O)c2c(F)c(F)c(F)c(F)c2C1=O | – | – | > 100 µg/mL | 124% | 65% | –
24 | CC(C)c1cccc(C(C)C)c1N1C(=O)c2cc3ccccc3cc2C1=O | 144% | 48% | > 100 µg/mL | – | – | –
25 | CC(C)c1cccc(C(C)C)c1N1C(=O)c2ccc(O)cc2C1=O | 153% | 7% | – | – | – | IC50 (WI-38 [10]): 12.7 µg/mL (≈ 39.3 µM)
26 | C[C@H](c1ccc([N+](=O)[O-])cc1)N1C(=O)c2c(F)c(F)c(F)c(F)c2C1=O | – | – | – | 239% | 27% | –
27 | CCc1cccc(C)c1N1C(=O)c2ccccc2C1=O | 188% | 82% | – | – | – | IC50 (WI-38 [11]): 26.2 µg/mL (≈ 98.8 µM)
28 | CCc1cccc(C(C)C)c1N1C(=O)c2ccccc2C1=O | 255% | 26% | – | – | – | IC50 (WI-38 [12]): 6 µg/mL (≈ 20.5 µM)
29 | C[C@@H](c1cccc2ccccc12)N1C(=O)c2c(F)c(F)c(F)c(F)c2C1=O | – | – | – | 101% | 101% | IC50 (WI-38 [13]): 2.8 µg/mL (≈ 7.5 µM)
30 | O=C1c2c(F)c(F)c(F)c(F)c2C(=O)N1[C@H]1CCc2ccccc21 | – | – | > 100 µg/mL | 392% | 98% | –
31 | O=C1c2c(F)c(F)c(F)c(F)c2C(=O)N1C1Cc2ccccc2C1 | – | – | – | 104% | 43% | IC50 (WI-38 [14]): 0.9 µg/mL (≈ 2.68 µM)
32 | CC(C)c1cccc(N2C(=O)c3ccccc3C2=O)c1 | 158% | 105% | > 100 µg/mL | – | – | –
33 | CC(C)c1cccc(C(C)C)c1N1C(=O)c2ccc([N+](=O)[O-])cc2C1=O | 683% | 54% | – | – | – | IC50 (WI-38 [15]): 42.7 µg/mL (≈ 121 µM)
34 | CC(C)c1cccc(C(C)C)c1N1C(=O)c2c(F)c(F)c(F)c(F)c2C1=O | – | – | – | – | – | Amount of TNF-alpha (HL-60 [16]): 375%; Amount of TNF-alpha (HL-60 [17]): 0%; IC50 (WI-38 [18]): 0.9 µg/mL (≈ 2.37 µM)
35 | C[C@H](c1ccc(N)cc1)N1C(=O)c2c(F)c(F)c(F)c(F)c2C1=O | – | – | – | 241% | 27% | –
36 | CCCCCc1ccccc1N1C(=O)c2ccccc2C1=O | 151% | 35% | > 100 µg/mL | – | – | –
37 | CC(C)c1cccc(C(C)C)c1N1C(=O)c2c(Cl)c(Cl)c(Cl)c(Cl)c2C1=O | 250% | 19% | > 100 µg/mL | – | – | –
38 | C/N=C1\c2ccccc2C(=O)N1c1c(C(C)C)cccc1C(C)C | 134% | 37% | – | – | – | –
39 | CCc1cccc(CC)c1N1C(=O)c2ccccc2C1=O | 453% | 53% | – | – | – | IC50 (WI-38 [19]): 38 µg/mL (≈ 136 µM)
40 | CC(C)c1cccc(C(C)C)c1N1C(=O)c2c(Br)c(Br)c(Br)c(Br)c2C1=O | 235% | 3% | – | – | – | –
41 | O=C1c2ccccc2C(=O)N1c1ccccc1[N+](=O)[O-] | 89% | 53% | > 100 µg/mL | – | – | –
42 | C[C@H](c1cccc2ccccc12)N1C(=O)c2c(F)c(F)c(F)c(F)c2C1=O | – | – | – | 100% | 2% | IC50 (WI-38 [13]): 2.8 µg/mL (≈ 7.5 µM)

— ChEMBL document CHEMBL1130136, “Novel biological response modifiers: phthalimides with tumor necrosis factor-alpha production-regulating activity” (J Med Chem, 1997)
